Source: ChEMBL document CHEMBL4680142, “Thiazolidine-2,4-dione-based irreversible allosteric IKK-β kinase inhibitors: Optimization into in vivo active anti-inflammatory agents” (Eur J Med Chem, 2020)
pIC50: −log10 of the molar value. Calls of active or inactive are those of the source. The calls are words filed in the database; no cut-off is given here.

Key:
RAW264.7 [1] = experiment: Antiinflammatory activity against mouse RAW264.7 cells assessed as reduction in LPS-induced NO level at 40 uM incubated for 1 hr followed by LPS stimulation and measured after 24 hrs by Griess reagent based assay; format: functional, cell-based
Summary of the method: (§1)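 RAW 264.7 cells in 24-well plates received compounds (0.1, 1, 10 µM) or L-NIL 40 µM positive control, then LPS 1 µg/mL for 24 h. Nitrite in the medium measured by Griess reaction as an NO surrogate. Values referenced to levels before and after LPS stimulation.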

RAW264.7 [2] = experiment: Antiinflammatory activity against mouse RAW264.7 cells assessed as reduction in LPS-induced PGE2 production at […] incubated for 1 hr followed by LPS stimulation and measured after 24 hrs by ELISA (reference value: 33.64 ng/ml); format: functional; conditions: time 25 hrs
[3] = target: T1, Inhibitor of nuclear factor kappa-B kinase subunit beta (Homo sapiens, UniProt O14920); experiment: Allosteric inhibition of IKKbeta (unknown origin) using 5FAM-GRHDSGLDSMK-NH2 as substrate pretreated for 10 mins followed measured after 2 hrs by TR-FRET assay
T1 sequence (O14920 whole entry): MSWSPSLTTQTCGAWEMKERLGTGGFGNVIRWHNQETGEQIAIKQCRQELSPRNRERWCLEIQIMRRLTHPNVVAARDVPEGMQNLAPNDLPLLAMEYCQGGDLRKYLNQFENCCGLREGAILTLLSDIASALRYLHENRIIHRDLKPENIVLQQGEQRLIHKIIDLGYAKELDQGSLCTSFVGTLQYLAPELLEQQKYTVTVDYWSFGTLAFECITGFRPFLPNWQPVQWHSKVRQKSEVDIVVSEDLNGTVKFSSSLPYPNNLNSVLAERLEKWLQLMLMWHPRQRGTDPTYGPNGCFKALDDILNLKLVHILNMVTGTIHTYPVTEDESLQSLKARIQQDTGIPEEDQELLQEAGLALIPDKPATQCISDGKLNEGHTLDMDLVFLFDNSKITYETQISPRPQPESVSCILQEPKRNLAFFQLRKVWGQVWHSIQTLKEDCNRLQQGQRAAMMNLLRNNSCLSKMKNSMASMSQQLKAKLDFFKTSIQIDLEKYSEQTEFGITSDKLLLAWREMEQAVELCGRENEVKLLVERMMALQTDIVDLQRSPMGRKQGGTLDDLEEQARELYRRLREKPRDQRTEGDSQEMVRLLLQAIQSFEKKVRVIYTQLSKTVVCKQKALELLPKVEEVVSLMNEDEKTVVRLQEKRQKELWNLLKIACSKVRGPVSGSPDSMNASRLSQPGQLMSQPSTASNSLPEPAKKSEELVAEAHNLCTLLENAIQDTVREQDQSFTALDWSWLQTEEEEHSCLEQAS
Summary of the method: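 Enzyme: 0.5 µg/mL IKK2, in 10 mM Tris-HCl pH 7.2, 10 mM MgCl2, 0.05% NaN3, 1 mM DTT, 0.01% Tween-20. Compound at 10 µM pre-incubated 10 min, then 1 µM 5-FAM IκBα peptide and 3 µM ATP added. Reaction 2 h at room temperature. IMAP binding reagent/terbium detection mix added 15 h before reading. TR-FRET read with 340 nm excitation, emission 495/520 nm. Percent inhibition or IC50 derived.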

RAW264.7 [4] = experiment: Cytotoxicity against mouse RAW264.7 cells assessed as reduction in cell viability at 6 uM incubated for 24 hrs by MTT assay; format: cell-based; conditions: raw264.7, 24 h
Summary of the method: (§2)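 MTT viability in RAW 264.7 cells seeded at 1×10^5 cells/mL and incubated overnight. Compounds added with or without LPS (1 µg/mL) for 24 h. MTT for 4 h at 37 °C, formazan dissolved in DMSO, absorbance read at 540 nm. IC80 is the concentration reducing viability to 80% with LPS.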

RAW264.7 [5] = experiment: Cytotoxicity against mouse RAW264.7 cells assessed as reduction in cell viability incubated for 24 hrs in presence of LPS by MTT assay; format: cell-based; conditions: RAW264.7, 24 h; summary of the method: as §2
RAW264.7 [6] = experiment: Antiinflammatory activity against mouse RAW264.7 cells assessed as reduction in LPS-induced NO level incubated for 1 hr followed by LPS stimulation and measured after 24 hrs by Griess reagent based assay; format: functional, cell-based; summary of the method: as §1
RAW264.7 [7] = experiment: Antiinflammatory activity against mouse RAW264.7 cells assessed as reduction in LPS-induced PGE2 production at 10 uM incubated for 1 hr followed by LPS stimulation and measured after 24 hrs by ELISA (reference value: 33.64 ng/ml); format: functional
Summary of the method: (§3)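 RAW 264.7 cells (DMEM, 10% FBS, 37 °C, 5% CO2) plated at 2×10^5 cells/mL and left overnight. Compounds (0.1, 1, 10 µM) or NS-398 given for 1 h, then LPS 10 ng/mL for 24 h. Culture medium assayed by ELISA: competitive colorimetric for PGE2/TNF-α, mouse DuoSet for TNF-α/IL-6. IC50 is the concentration lowering the mediator to 50%.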

[8] = Cytotoxicity against non-stimulated mouse RAW264.7 cells upto 10 uM after 24 hrs by MTT assay; conditions: raw264.7, 24 h
[9] = Effect on NO production in non-stimulated mouse RAW264.7 cells at 10 uM after 24 hrs by Griess reagent based assay; conditions: raw264.7, 24 h
RAW264.7 [10] = experiment: Antiinflammatory activity against mouse RAW264.7 cells assessed as reduction in LPS-induced PGE2 production at 0.1 to 1 uM incubated for 1 hr followed by LPS stimulation and measured after 24 hrs by ELISA; format: functional, cell-based; conditions: dose 0.1-1 µM, time 25.0 hrs; summary of the method: as §3
RAW264.7 [11] = experiment: Antiinflammatory activity against mouse RAW264.7 cells assessed as reduction in LPS-induced TNF-alpha level incubated for 1 hr followed by LPS stimulation and measured after 24 hrs by ELISA; format: functional, cell-based; summary of the method: as §3
RAW264.7 [12] = experiment: Antiinflammatory activity against mouse RAW264.7 cells assessed as reduction in LPS-induced TNF-alpha level at 0.1 to 1 uM incubated for 1 hr followed by LPS stimulation and measured after 24 hrs by ELISA; format: functional, cell-based; conditions: dose 0.1-1 µM, time 25.0 hrs; summary of the method: as §3
RAW264.7 [13] = experiment: Antiinflammatory activity against mouse RAW264.7 cells assessed as reduction in LPS-induced TNF-alpha level at 10 uM incubated for 1 hr followed by LPS stimulation and measured after 24 hrs by ELISA relative to control; format: functional; conditions: time 25 hrs; summary of the method: as §3
RAW264.7 [14] = experiment: Antiinflammatory activity against mouse RAW264.7 cells assessed as reduction in LPS-induced IL-6 level incubated for 1 hr followed by LPS stimulation and measured after 24 hrs by ELISA; format: functional, cell-based; summary of the method: as §3
RAW264.7 [15] = experiment: Antiinflammatory activity against mouse RAW264.7 cells assessed as reduction in LPS-induced PGE2 level incubated for 1 hr followed by LPS stimulation and measured after 24 hrs by ELISA; format: functional, cell-based; summary of the method: as §3

With CC(=N)NCCCC[C@H](N)C(=O)O the Activity (RAW264.7 [1]) was “Active”.
Work on CS(=O)(=O)Nc1ccc([N+](=O)[O-])cc1OC1CCCCC1 [NS-398] yielded an Activity (RAW264.7 [2]) of 12.02 ng/mL.
Molecule CN1CCN(CCCCCOc2cccc(N3C(=O)S/C(=C\c4ccc(Oc5ccc(N)cc5)cc4)C3=O)c2)CC1 has a pIC50 [3] of 5.09.
CN1CCN(CCCOc2ccc(N3C(=O)S/C(=C\c4ccc(Oc5ccc(F)cc5)cc4)C3=O)cc2)CC1 gave a pIC50 [3] of 6.17.
Molecule Cc1ccc(Oc2ccc(/C=C3\SC(=O)N(c4cccc(OCCCCCN5CCN(C)CC5)c4)C3=O)cc2)cc1 has a pIC50 [3] of 5.56.
CN1CCN(CCCCCOc2ccc(N3C(=O)S/C(=C\c4ccc(Oc5ccc(Br)cc5)cc4)C3=O)cc2)CC1 showed a pIC50 [3] of 6.37.
COc1ccc(Oc2ccc(/C=C3\SC(=O)N(c4cccc(OCCCCCN5CCN(C)CC5)c4)C3=O)cc2)cc1 gave a pIC50 [3] of 5.61.
Work on CC(=O)Nc1ccc(Oc2ccc(/C=C3\SC(=O)N(c4ccc(OCCCCCN5CCN(C)CC5)cc4)C3=O)cc2)cc1 yielded a pIC50 [3] of 5.77.
With COc1ccc(Oc2ccc(/C=C3\SC(=O)N(c4ccc(OCCCCCN5CCN(C)CC5)cc4)C3=O)cc2)cc1 the pIC50 [3] was 6.15.
In the case of CN1CCN(CCCCCOc2cccc(N3C(=O)S/C(=C\c4ccc(Oc5ccc(F)cc5)cc4)C3=O)c2)CC1, the Activity (RAW264.7 [4]) was “Non-Toxic”, the IC80 (RAW264.7 [5]) was 4430 nM and the pIC50 (RAW264.7 [6]) was < 5.00. For the same molecule, the Activity (RAW264.7 [7]; time 25.0 hrs) was “inactive”, the pIC50 [3] was 5.22 and the Activity [8] was “Non-Toxic”. The Activity [9] was “Non-Toxic”, the Activity (RAW264.7 [10]) was “inactive” and the pIC50 (RAW264.7 [11]) was 5.10. For the same molecule, the inhibition (RAW264.7 [12]) was “inactive”, the inhibition at 10 µM (RAW264.7 [13]) was 71% and the pIC50 (RAW264.7 [14]) was < 5.00. For the same molecule, the pIC50 (RAW264.7 [15]) was < 5.00.
With CN1CCN(CCCCCOc2cccc(N3C(=O)S/C(=C\c4ccc(Oc5ccc(Cl)cc5)cc4)C3=O)c2)CC1 the Activity (RAW264.7 [4]) was “Non-Toxic”, the IC80 (RAW264.7 [5]) was > 10000 nM and the pIC50 (RAW264.7 [6]) was < 5.00. For the same molecule, the Activity (RAW264.7 [7]; time 25 hrs) was 13.87 ng/mL, the pIC50 [3] was 5.58 and the Activity [8] was “Non-Toxic”. For the same molecule, the Activity [9] was “Non-Toxic”, the Activity (RAW264.7 [10]) was “inactive” and the pIC50 (RAW264.7 [11]) was < 5.00. The inhibition at 10 µM (RAW264.7 [13]) was 44%, the pIC50 (RAW264.7 [14]) was < 5.00 and the pIC50 (RAW264.7 [15]) was 5.07.
In the case of Cc1ccc(Oc2ccc(/C=C3\SC(=O)N(c4ccc(OCCCCCN5CCN(C)CC5)cc4)C3=O)cc2)cc1, the pIC50 [3] was 6.06.
In the case of CN1CCN(CCCCCOc2ccc(N3C(=O)S/C(=C\c4ccc(Oc5ccc(F)cc5)cc4)C3=O)cc2)CC1, the pIC50 [3] was 6.22.
For CN1CCN(CCCCCOc2ccc(N3C(=O)S/C(=C\c4ccc(Oc5ccc(Cl)cc5)cc4)C3=O)cc2)CC1, the pIC50 [3] was 6.15.
CN1CCN(CCCCCOc2cccc(N3C(=O)S/C(=C\c4ccc(Oc5ccc(Br)cc5)cc4)C3=O)c2)CC1 gave a pIC50 [3] of 5.57.
Work on CN1CCN(CCCCCOc2ccc(N3C(=O)S/C(=C\c4ccc(Oc5ccc(N)cc5)cc4)C3=O)cc2)CC1 yielded a pIC50 [3] of 5.58.
With CN1CCN(CCCCCOc2cccc(N3C(=O)S/C(=C\c4ccc(Oc5ccc(C#N)cc5)cc4)C3=O)c2)CC1 the pIC50 [3] was 6.08.
